Reference: ChEMBL document CHEMBL1142093, “In vitro activity of the oxazolidinone RWJ-416457 against linezolid-resistant and -susceptible staphylococci and enterococci” (2007)
In brackets after ≈: the same amount, converted by molar mass.

Tests used:
Staphylococcus aureus [1] = assay: Antimicrobial activity against Staphylococcus aureus RN4220 deltamutS with 23S rRNA G2576U mutation; format: functional
Method in brief: (§1)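 MIC by CLSI agar dilution. Resistant clinical enterococcal and S. aureus isolates came mostly from UK patients, a few from Brazil and Austria. Laboratory mutants were selected from clinical isolate ST/02/2121, RN4220 and hypermutable RN4220ΔmutS. Selection used serial broth passage with linezolid rising arithmetically from 0.5 to 10 μg/ml, then repeated subculture on agar with 10 μg/ml linezolid.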

Enterococcus faecalis [2] = assay: Antimicrobial activity against Enterococcus faecalis 45 with heterozygous 23S rRNA G2576U mutation; format: functional; method in brief: as §1
Enterococcus faecium [3] = assay: Antimicrobial activity against Enterococcus faecium Ho 4136-0042; format: functional; conditions: in the assay text read “H0 4136-0043” for “Ho 4136-0042”
Method in brief: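 MIC by CLSI agar dilution against a clinical enterococcal isolate. The isolates were either linezolid-susceptible UK clinical isolates (about 100 per group) or among 23 linezolid-resistant clinical enterococci and S. aureus, mostly from UK patients, with a few from Brazil and Austria.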

Staphylococcus aureus [4] = assay: Antimicrobial activity against Staphylococcus aureus RN4220; format: functional; method in brief: as §1
Staphylococcus aureus [5] = assay: Antimicrobial activity against Staphylococcus aureus ST/02/2121 with 23S rRNA T2504C mutation; format: functional; method in brief: as §1
Staphylococcus aureus [6] = assay: Antimicrobial activity against Staphylococcus aureus RN4220 deltamutS revertant with 23S rRNA G2576U mutation; format: functional; method in brief: as §1
Enterococcus faecium [7] = assay: Antimicrobial activity against Enterococcus faecium Ho 4418-0062 with heterozygous 23S rRNA G2576U mutation; format: functional; method in brief: as §1
Enterococcus faecium [8] = assay: Antimicrobial activity against Enterococcus faecium 28 with heterozygous 23S rRNA G2576U mutation; format: functional; method in brief: as §1
Staphylococcus aureus [9] = assay: Antimicrobial activity against methicillin-resistant Staphylococcus aureus B2 with heterozygous 23S rRNA G2576U mutation; format: functional; method in brief: as §1
Staphylococcus aureus [10] = assay: Antimicrobial activity against Staphylococcus aureus RN4220 with 23S rRNA G2576U mutation; format: functional; method in brief: as §1
Staphylococcus aureus [11] = assay: Antimicrobial activity against methicillin-resistant Staphylococcus aureus Ho 4536-0368 with heterozygous 23S rRNA G2576U mutation; format: functional; method in brief: as §1
Staphylococcus aureus [12] = assay: Antimicrobial activity against Staphylococcus aureus RN4220 with 23S rRNA G2447T mutation; format: functional; method in brief: as §1
Enterococcus faecalis [13] = assay: Antimicrobial activity against Enterococcus faecalis 25 with heterozygous 23S rRNA G2576U mutation; format: functional; method in brief: as §1
Enterococcus faecium [14] = assay: Antimicrobial activity against Enterococcus faecium 44 with heterozygous 23S rRNA G2576U mutation; format: functional; method in brief: as §1
Enterococcus faecium [15] = assay: Antimicrobial activity against Enterococcus faecium 34 with homozygous 23S rRNA G2576U mutation; format: functional; method in brief: as §1
Enterococcus faecium [16] = assay: Antimicrobial activity against Enterococcus faecium Ho 5114-0276 with heterozygous 23S rRNA G2576U mutation; format: functional; method in brief: as §1
Enterococcus faecium [17] = assay: Antimicrobial activity against Enterococcus faecium 31 with heterozygous 23S rRNA G2576U mutation; format: functional; method in brief: as §1
Enterococcus faecium [18] = assay: Antimicrobial activity against Enterococcus faecium 18 with heterozygous 23S rRNA G2576U mutation; format: functional; method in brief: as §1
Enterococcus faecium [19] = assay: Antimicrobial activity against Enterococcus faecium 3 with heterozygous 23S rRNA G2576U mutation
Enterococcus faecalis [20] = assay: Antimicrobial activity against Enterococcus faecalis Ho 4450-0446 with heterozygous 23S rRNA G2576U mutation; format: functional; method in brief: as §1
Staphylococcus aureus [21] = assay: Antimicrobial activity against Staphylococcus aureus ST/02/2121 with 23S rRNA G2447T mutation; format: functional; method in brief: as §1
Staphylococcus aureus [22] = assay: Antimicrobial activity against Staphylococcus aureus RN4220 deltamutS with 23S rRNA G2576U and A2503G mutation; format: functional; method in brief: as §1
Staphylococcus aureus [23] = assay: Antimicrobial activity against Staphylococcus aureus ST/02/2121; format: functional; method in brief: as §1
Enterococcus faecalis [24] = assay: Antimicrobial activity against Enterococcus faecalis 1 L2 with heterozygous 23S rRNA G2576U mutation; format: functional; method in brief: as §1
Staphylococcus aureus [25] = assay: Antimicrobial activity against methicillin-resistant Staphylococcus aureus Ho 4280-0258 with heterozygous 23S rRNA G2576U mutation; format: functional; method in brief: as §1
Staphylococcus aureus [26] = assay: Antimicrobial activity against methicillin-resistant Staphylococcus aureus Ho 4536-0367 with heterozygous 23S rRNA G2576U mutation; format: functional; method in brief: as §1
Enterococcus faecalis [27] = assay: Antimicrobial activity against Enterococcus faecalis 9 with heterozygous 23S rRNA G2576U mutation; format: functional; method in brief: as §1
Staphylococcus aureus [28] = assay: Antimicrobial activity against Staphylococcus aureus RN4220 deltamutS; format: functional; method in brief: as §1
Staphylococcus aureus [29] = assay: Antimicrobial activity against methicillin-resistant Staphylococcus aureus Ho 4280-0256 with heterozygous 23S rRNA G2576U mutation; format: functional; method in brief: as §1
Enterococcus faecalis [30] = assay: Antimicrobial activity against Enterococcus faecalis 37 with heterozygous 23S rRNA G2576U mutation; format: functional; method in brief: as §1
Enterococcus faecium [31] = assay: Antimicrobial activity against Enterococcus faecium 16 with homozygous 23S rRNA G2576U mutation; format: functional; method in brief: as §1
Enterococcus faecium [32] = assay: Antimicrobial activity against Enterococcus faecium 2 L1 with homozygous 23S rRNA G2576U mutation
Staphylococcus aureus [33] = assay: Antimicrobial activity against methicillin-resistant Staphylococcus aureus Ho 4280-0257 with heterozygous 23S rRNA G2576U mutation; format: functional; method in brief: as §1

Work on `CC(=O)NC[C@H]1CN(c2ccc(N3Cc4cn(C)nc4C3)c(F)c2)C(=O)O1` yielded an MIC (Staphylococcus aureus [1]) of 8 µg/mL (≈ 21.4 µM), an MIC (Enterococcus faecalis [2]) of 8 µg/mL (≈ 21.4 µM) and an MIC (Enterococcus faecium [3]) of 16 µg/mL (≈ 42.9 µM). The MIC (Staphylococcus aureus [4]) was 0.5 µg/mL (≈ 1.34 µM), the MIC (Staphylococcus aureus [5]) was 8 µg/mL (≈ 21.4 µM) and the MIC (Staphylococcus aureus [6]) was 8 µg/mL (≈ 21.4 µM). For the same molecule, the MIC (Enterococcus faecium [7]) was 16 µg/mL (≈ 42.9 µM), the MIC (Enterococcus faecium [8]) was 8 µg/mL (≈ 21.4 µM) and the MIC (Staphylococcus aureus [9]) was 8 µg/mL (≈ 21.4 µM). The MIC (Staphylococcus aureus [10]) was 4 µg/mL (≈ 10.7 µM), the MIC (Staphylococcus aureus [11]) was 8 µg/mL (≈ 21.4 µM) and the MIC (Staphylococcus aureus [12]) was 8 µg/mL (≈ 21.4 µM). The MIC (Enterococcus faecalis [13]) was 16 µg/mL (≈ 42.9 µM), the MIC (Enterococcus faecium [14]) was 4 µg/mL (≈ 10.7 µM) and the MIC (Enterococcus faecium [15]) was 32 µg/mL (≈ 85.7 µM). For the same molecule, the MIC (Enterococcus faecium [16]) was 2 µg/mL (≈ 5.36 µM), the MIC (Enterococcus faecium [17]) was 8 µg/mL (≈ 21.4 µM) and the MIC (Enterococcus faecium [18]) was 8 µg/mL (≈ 21.4 µM). It also gave an MIC (Enterococcus faecium [19]) of 16 µg/mL (≈ 42.9 µM), an MIC (Enterococcus faecalis [20]) of 2 µg/mL (≈ 5.36 µM) and an MIC (Staphylococcus aureus [21]) of 4 µg/mL (≈ 10.7 µM). For the same molecule, the MIC (Staphylococcus aureus [22]) was 8 µg/mL (≈ 21.4 µM), the MIC (Staphylococcus aureus [23]) was 1 µg/mL (≈ 2.68 µM) and the MIC (Enterococcus faecalis [24]) was 16 µg/mL (≈ 42.9 µM). It also gave an MIC (Staphylococcus aureus [25]) of 8 µg/mL (≈ 21.4 µM), an MIC (Staphylococcus aureus [26]) of 2 µg/mL (≈ 5.36 µM) and an MIC (Enterococcus faecalis [27]) of 16 µg/mL (≈ 42.9 µM). For the same molecule, the MIC (Staphylococcus aureus [28]) was 0.5 µg/mL (≈ 1.34 µM), the MIC (Staphylococcus aureus [29]) was 4 µg/mL (≈ 10.7 µM) and the MIC (Enterococcus faecalis [30]) was 8 µg/mL (≈ 21.4 µM). For the same molecule, the MIC (Enterococcus faecium [31]) was 16 µg/mL (≈ 42.9 µM), the MIC (Enterococcus faecium [32]) was 32 µg/mL (≈ 85.7 µM) and the MIC (Staphylococcus aureus [33]) was 8 µg/mL (≈ 21.4 µM).

Work on `CC(=O)NC[C@H]1CN(c2ccc(N3CCOCC3)c(F)c2)C(=O)O1` [LINEZOLID] yielded an MIC (Staphylococcus aureus [1]) of 16 µg/mL (≈ 47.4 µM), an MIC (Enterococcus faecalis [2]) of 32 µg/mL (≈ 94.9 µM) and an MIC (Enterococcus faecium [3]) of 64 µg/mL (≈ 190 µM). It also gave an MIC (Staphylococcus aureus [5]) of 16 µg/mL (≈ 47.4 µM), an MIC (Staphylococcus aureus [6]) of 16 µg/mL (≈ 47.4 µM) and an MIC (Enterococcus faecium [7]) of 32 µg/mL (≈ 94.9 µM). For the same molecule, the MIC (Enterococcus faecium [8]) was 16 µg/mL (≈ 47.4 µM), the MIC (Staphylococcus aureus [9]) was 32 µg/mL (≈ 94.9 µM) and the MIC (Staphylococcus aureus [10]) was 16 µg/mL (≈ 47.4 µM). It also gave an MIC (Staphylococcus aureus [11]) of 32 µg/mL (≈ 94.9 µM), an MIC (Staphylococcus aureus [12]) of 16 µg/mL (≈ 47.4 µM) and an MIC (Enterococcus faecalis [13]) of 32 µg/mL (≈ 94.9 µM). For the same molecule, the MIC (Enterococcus faecium [14]) was 16 µg/mL (≈ 47.4 µM), the MIC (Enterococcus faecium [15]) was 64 µg/mL (≈ 190 µM) and the MIC (Enterococcus faecium [16]) was 8 µg/mL (≈ 23.7 µM). It also gave an MIC (Enterococcus faecium [17]) of 32 µg/mL (≈ 94.9 µM), an MIC (Enterococcus faecium [18]) of 32 µg/mL (≈ 94.9 µM) and an MIC (Enterococcus faecium [19]) of 64 µg/mL (≈ 190 µM). It also gave an MIC (Staphylococcus aureus [21]) of 16 µg/mL (≈ 47.4 µM), an MIC (Staphylococcus aureus [22]) of 32 µg/mL (≈ 94.9 µM) and an MIC (Enterococcus faecalis [24]) of 32 µg/mL (≈ 94.9 µM). For the same molecule, the MIC (Staphylococcus aureus [25]) was 32 µg/mL (≈ 94.9 µM), the MIC (Staphylococcus aureus [26]) was 8 µg/mL (≈ 23.7 µM) and the MIC (Enterococcus faecalis [27]) was 64 µg/mL (≈ 190 µM). It also gave an MIC (Staphylococcus aureus [29]) of 16 µg/mL (≈ 47.4 µM), an MIC (Enterococcus faecalis [30]) of 32 µg/mL (≈ 94.9 µM) and an MIC (Enterococcus faecium [31]) of 64 µg/mL (≈ 190 µM). It also gave an MIC (Enterococcus faecium [32]) of 64 µg/mL (≈ 190 µM) and an MIC (Staphylococcus aureus [33]) of 32 µg/mL (≈ 94.9 µM).
